Article PMC9564113 (Peptide Science (Hoboken, N.j.), 2022)
Values after ≈ are worked out from the molar mass of the structure shown. Where two headings read alike, the source gives them in different places. Ends that are not written are not given here.

How the values were obtained:
[1] = tested on: S. aureus USA300 membrane potential; assay: Membrane depolarization; assay type: cell-based, Staphylococcus aureus; conditions: DiBAC4(3) 500 nM; YZ105 8 μM, nafcillin 4 μM, linezolid 32 μM; Triton X‐100 positive control
How it was run: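 USA300 was grown in TSB to exponential phase, washed twice with PBS, and resuspended in PBS with 25 mM glucose (15 min, 37 °C). DiBAC4(3) was added to 500 nM. Baseline fluorescence (ex 485/em 520 nm) was read for 20 min. Test compound was then added and reading continued for 40 min, with Triton X-100 as positive control.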

[2] = tested on: S. aureus USA300 membranes; assay: Membrane permeabilization; assay type: cell-based, Staphylococcus aureus; conditions: in PBS, 4 × MIC (YZ103 16 μM, YZ105 4 μM, nafcillin 2 μM, linezolid 16 μM, LL‐37 16 μM), 20 μM propidium iodide, 37 °C
[3] = tested on: S. aureus USA300 LAC biofilms; assay: Effect on 24 h preformed biofilms; assay type: cell-based, Staphylococcus aureus
How it was run: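 Biofilms were formed for 24 h at 37 °C from exponential-phase USA300 LAC. After PBS washes they were exposed to test compound in fresh TSB for 24 h at 37 °C. Following further washes, viable cells were measured by XTT (2 h, 37 °C, A450, blank of medium plus XTT). Results are given as % growth relative to untreated (100%), with water-treated and uninoculated controls; mean ± SD, p < 0.05.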

[4] = tested on: Staphylococcus aureus USA300 LAC; assay: Broth microdilution MIC, S. aureus USA300 LAC; assay type: cell-based; conditions: for MIC: Staphylococcus aureus; for MIC, S. aureus clinical strain USA300: Table 5, broth microdilution; for Antibacterial minimal inhibitory concentration, Staphylococcus aureus USA300 LAC: broth microdilution, 37 °C, 18–20 h, read at 630 nm
How it was run: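 Broth microdilution was run in tryptic soy broth. Log-phase USA300 LAC (OD600 ≈ 0.5) was diluted to 0.001 OD over serially diluted test compound, incubated 18–20 h at 37 °C and read at 630 nm. For medium effects the broth was adjusted to pH 5.5, 6.8, 7.4 or 8.0, brought to 100 mM NaCl, or supplemented with 1, 5 or 10% human serum.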

S. aureus USA300 = assay: Killing kinetics of exponential bacteria; assay type: cell-based, Staphylococcus aureus; conditions: 4 × MIC (YZ105 4 uM, nafcillin 2 μM, linezolid 16 μM), 2 h, exponential phase bacteria, colony counting
[5] = tested on: Nafcillin‐resistant S. aureus USA300; assay: Antibacterial assay, nafcillin-resistant S. aureus USA300; assay type: cell-based, Staphylococcus aureus
How it was run: (§1)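 Log-phase cultures (OD600 ≈ 0.5) grown in tryptic soy broth were diluted to 0.001 OD and added to serially diluted test compound. Peptide stocks were freshly made in autoclaved water and quantitated by UV. Plates were incubated at 37 °C for 18–20 h and read at 630 nm for growth.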

[6] = tested on: Pseudomonas aeruginosa E411‐17; assay: Broth microdilution MIC, P. aeruginosa E411-17; assay type: cell-based; conditions: TSB, 37 °C, 18–20 h
How it was run: as §1

[7] = tested on: Staphylococcus epidermidis 1457; assay: Broth microdilution MIC, S. epidermidis 1457; assay type: cell-based; conditions: TSB, 37 °C, 18–20 h
How it was run: as §1

[8] = tested on: Acinetobacter baumannii B28‐16; assay: Broth microdilution MIC, A. baumannii B28-16; assay type: cell-based; conditions: TSB, 37 °C, 18–20 h
How it was run: as §1

[9] = tested on: Klebsiella pneumoniae E406‐17; assay: Broth microdilution MIC, K. pneumoniae E406-17; assay type: cell-based; conditions: TSB, 37 °C, 18–20 h
How it was run: as §1

Escherichia coli E423‐17 = assay: Broth microdilution MIC, E. coli E423-17; assay type: cell-based; conditions: TSB, 37 °C, 18–20 h
How it was run: as §1

S. aureus USA200 = assay: Antibacterial assay, S. aureus clinical strain USA200; assay type: cell-based, Staphylococcus aureus; conditions: broth microdilution, TSB
How it was run: as §1

S. aureus Mu50 = assay: Antibacterial assay, S. aureus clinical strain Mu50; assay type: cell-based, Staphylococcus aureus; conditions: broth microdilution, TSB
How it was run: as §1

S. aureus USA400 = assay: Antibacterial assay, S. aureus clinical strain USA400; assay type: cell-based, Staphylococcus aureus; conditions: broth microdilution, TSB
How it was run: as §1

S. aureus Newman = assay: Antibacterial assay, S. aureus clinical strain Newman; assay type: cell-based, Staphylococcus aureus; conditions: broth microdilution, TSB
How it was run: as §1

[10] = tested on: Gram‐positive and Gram‐negative bacteria; conditions: G+ = Gram‐positive bacteria; cited from earlier work
[11] = tested on: Gram‐positive pathogens (S. aureus, Enterococcus faecalis, Streptococcus spp., Bacillus anthracis, Clostridioides difficile, Propionibacterium acnes, Mycobacter); conditions: cited from earlier work
[12] = USA300, pH 5.5, read-out: MIC against S. aureus USA300, pH 5.5
[13] = USA300, pH 6.8, read-out: MIC against S. aureus USA300, pH 6.8
[14] = USA300, pH 7.4, read-out: MIC against S. aureus USA300, pH 7.4
[15] = USA300, pH 8, read-out: MIC against S. aureus USA300, pH 8
[16] = USA300, read-out: MIC against S. aureus USA300, 100 mM NaCl

CC(=O)NC[C@H]1CN(c2ccc(N3CCOCC3)c(F)c2)C(=O)O1 [Linezolid, linezolid, reference compound]
Membrane depolarization [1]: neither nafcillin nor linezolid was able to
Membrane permeabilization (propidium iodide fluorescence) [2]: neither nafcillin nor linezolid permeabilized the membranes
Effect on 24 h preformed biofilms in combination ([3]; in the presence of 2 μM YZ105, XTT): became more effective
MIC [4, 12]: 4 µM (≈ 1.35 µg/mL)
MIC [4, 13]: 4 µM (≈ 1.35 µg/mL)
MIC [4, 14]: 4 µM (≈ 1.35 µg/mL)
MIC [4, 15]: 4 to 8 µM (≈ 1.35 to 2.7 µg/mL)
MIC [4, 16]: 4 µM (≈ 1.35 µg/mL)
Reduction of MRSA counts (CFU) in killing kinetics (S. aureus USA300): 1 log

CCOc1ccc2ccccc2c1C(=O)N[C@@H]1C(=O)N2[C@@H]1SC(C)(C)[C@@H]2C(=O)O [Nafcillin, nafcillin, reference compound]
Membrane depolarization [1]: neither nafcillin nor linezolid was able to
MIC ([5]; Staphylococcus aureus, USA300, read-out: MIC, Nafcillin‐resistant USA300): 1020 µM (≈ 424 µg/mL)
Membrane permeabilization (propidium iodide fluorescence) [2]: neither nafcillin nor linezolid permeabilized the membranes
Effect on 24 h preformed biofilms ([3]; 24 h treatment in TSB, live cells by XTT at 450 nm, relative to untreated (100%)): did not display a clear effect
MIC [4, 12]: 0.5 µM (≈ 0.207 µg/mL)
MIC [4, 13]: 1 µM (≈ 0.414 µg/mL)
MIC [4, 14]: 0.5 to 1 µM (≈ 0.207 to 0.414 µg/mL)
MIC [4, 15]: 1 µM (≈ 0.414 µg/mL)
MIC [4, 16]: 1 to 2 µM (≈ 0.414 to 0.829 µg/mL)
Increase of MIC values by serum ([4]; TSB with human serum compared with normal TSB): 4–8 fold
Reduction of MRSA counts (CFU) in killing kinetics (S. aureus USA300): barely reduced bacterial burden

CC[C@H](C)[C@H](NC(=O)[C@H](CCCNC(=N)N)NC(=O)[C@H](C)NC(=O)[C@@H](NC(=O)[C@H](CO)NC(=O)[C@@H](NC(=O)[C@@H](NC(=O)[C@H](CCC(N)=O)NC(=O)[C@H](CO)NC(=O)[C@@H](NC(=O)[C@@H](N)Cc1ccccc1)[C@@H](C)CC)[C@@H](C)CC)[C@@H](C)CC)[C@@H](C)O)C(N)=O [YZ103]
Antibacterial minimal inhibitory concentration, Pseudomonas aeruginosa E411‐17 [6]: >16 µM
Antibacterial minimal inhibitory concentration, Staphylococcus epidermidis 1457 [7]: >16 µM
Antibacterial minimal inhibitory concentration, Acinetobacter baumannii B28‐16 [8]: >16 µM
Antibacterial minimal inhibitory concentration, Klebsiella pneumoniae E406‐17 [9]: >16 µM
Antibacterial minimal inhibitory concentration, Escherichia coli E423‐17 (Escherichia coli E423‐17): >16 µM
MIC, S. aureus clinical strain USA200 (S. aureus USA200): >32 µM
MIC, S. aureus clinical strain Mu 50 (S. aureus Mu50): >32 µM
MIC, S. aureus clinical strain USA400 (S. aureus USA400): >32 µM
MIC, S. aureus clinical strain USA300 ([4]; TSB): >32 µM
Antibacterial minimal inhibitory concentration, Staphylococcus aureus USA300 LAC ([4]; TSB): >16 µM
MIC, S. aureus clinical strain Newman (S. aureus Newman): >32 µM

CC[C@H](C)[C@H](NC(=O)[C@H](CCCNC(=N)N)NC(=O)[C@H](C)NC(=O)[C@@H](NC(=O)[C@H](CO)NC(=O)[C@@H](NC(=O)[C@@H](NC(=O)[C@H](CCC(N)=O)NC(=O)[C@H](CO)NC(=O)[C@@H](NC(=O)[C@@H](N)Cc1ccccc1)[C@@H](C)CC)[C@@H](C)CC)[C@@H](C)CC)[C@@H](C)O)C(=O)N[C@@H](CC(C)C)C(=O)N[C@@H](CC(C)C)C(N)=O [YZ104]
Antibacterial minimal inhibitory concentration, Pseudomonas aeruginosa E411‐17 [6]: >16 µM
Antibacterial minimal inhibitory concentration, Staphylococcus epidermidis 1457 [7]: >16 µM
Antibacterial minimal inhibitory concentration, Acinetobacter baumannii B28‐16 [8]: >16 µM
Antibacterial minimal inhibitory concentration, Klebsiella pneumoniae E406‐17 [9]: >16 µM
Antibacterial minimal inhibitory concentration, Escherichia coli E423‐17 (Escherichia coli E423‐17): >16 µM
Antibacterial minimal inhibitory concentration, Staphylococcus aureus USA300 LAC ([4]; TSB): >16 µM

FLSKILSTLRILF-NH2 [YZ107]
Antibacterial minimal inhibitory concentration, Pseudomonas aeruginosa E411‐17 [6]: 8 to 16 µM
Antibacterial minimal inhibitory concentration, Staphylococcus epidermidis 1457 [7]: 2 µM
Antibacterial minimal inhibitory concentration, Acinetobacter baumannii B28‐16 [8]: 4 to 8 µM
Antibacterial minimal inhibitory concentration, Klebsiella pneumoniae E406‐17 [9]: >16 µM
Antibacterial minimal inhibitory concentration, Escherichia coli E423‐17 (Escherichia coli E423‐17): 8 µM
Antibacterial minimal inhibitory concentration, Staphylococcus aureus USA300 LAC ([4]; TSB): 2 µM

FLSKILSTLRILL-NH2 [YZ106]
Antibacterial minimal inhibitory concentration, Pseudomonas aeruginosa E411‐17 [6]: >16 µM
Antibacterial minimal inhibitory concentration, Staphylococcus epidermidis 1457 [7]: 1 to 2 µM
Antibacterial minimal inhibitory concentration, Acinetobacter baumannii B28‐16 [8]: 8 µM
Antibacterial minimal inhibitory concentration, Klebsiella pneumoniae E406‐17 [9]: >16 µM
Antibacterial minimal inhibitory concentration, Escherichia coli E423‐17 (Escherichia coli E423‐17): 8 to 16 µM
Antibacterial minimal inhibitory concentration, Staphylococcus aureus USA300 LAC ([4]; TSB): 2 µM

FLSQILSTLRILL-NH2 [YZ105]
Antibacterial minimal inhibitory concentration, Pseudomonas aeruginosa E411‐17 [6]: >16 µM
Antibacterial minimal inhibitory concentration, Staphylococcus epidermidis 1457 [7]: 1 µM
Antibacterial minimal inhibitory concentration, Acinetobacter baumannii B28‐16 [8]: >16 µM
Antibacterial minimal inhibitory concentration, Klebsiella pneumoniae E406‐17 [9]: >16 µM
Antibacterial minimal inhibitory concentration, Escherichia coli E423‐17 (Escherichia coli E423‐17): >16 µM
MIC, Nafcillin‐resistant USA300 ([5]; broth microdilution, TSB): 2 µM
MIC, S. aureus clinical strain USA200 (S. aureus USA200): 1 µM
MIC, S. aureus clinical strain Mu 50 (S. aureus Mu50): 2 µM
MIC, S. aureus clinical strain USA400 (S. aureus USA400): 1 µM
MIC against S. aureus USA300, pH 5.5 ([4]; TSB adjusted to pH 5.5): 4–8 μM
MIC against S. aureus USA300, pH 6.8 ([4]; TSB adjusted to pH 6.8): 2 μM
MIC against S. aureus USA300, pH 8 ([4]; TSB adjusted to pH 8.0): <0.5 μM
MIC against S. aureus USA300, 100 mM NaCl ([4]; TSB with 100 mM NaCl added): 2 µM
MIC against S. aureus USA300, 1% serum ([4]; TSB with 1% human serum): 2 µM
MIC against S. aureus USA300, 5% serum ([4]; TSB with 5% human serum): 8 µM
MIC against S. aureus USA300, 10% serum ([4]; TSB with 10% human serum): 8 to 16 µM
MIC against S. aureus USA300, pH 7.4 ([4]; TSB, pH 7.4 (normal condition)): 1–2 μM
MIC, S. aureus clinical strain USA300 ([4]; TSB): 1 µM
Antibacterial minimal inhibitory concentration, Staphylococcus aureus USA300 LAC ([4]; TSB): 1 µM
MIC, S. aureus clinical strain Newman (S. aureus Newman): 2 µM

LL‐37: human cathelicidin LL‐37 (LLGDFFRKSKEKIGKEFKRIVQRIKDFLRNLVPRTES; Antibacterial peptide LL-37; UniProt P49913 134-170, looked up)
Membrane permeabilization (propidium iodide fluorescence) [2]: steady increase in fluorescence with time

teixobactin
Activity spectrum [10]: Mainly G+
MIC [11]: 5 to 250 ng/mL
